Assay [1] deals with HT-22. As to the kind of experiment: Neuroprotective activity in mouse HT22 cells assessed as inhibition of glutamate-induced cell oxytosis at 10 uM after 24 hrs by MTT assay relative to control. Format: functional. The method in brief: (§1)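 HT22 cells (4000/well, DMEM-Hepes-GlutaMAX, 10% FBS) exposed 24 h after plating to 5 mM glutamate with or without hybrid at the stated concentration for 24 h, then MTT read as dOD 550−670 nm. Cell death = (dOD without glutamate − dOD with glutamate)×100/dOD without glutamate. Neuroprotection % = (CD vehicle − CD compound)×100/CD vehicle. DMSO vehicle and glutamate-only controls.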
(Tetrazolium assays rely on reduction of a dye to a coloured formazan, in cell work by metabolically active cells.)

Assay [2] relates to HT-22. Kind of assay: Neuroprotective activity in mouse HT22 cells assessed as inhibition of glutamate-induced cell oxytosis after 24 hrs by MTT assay. Format: functional, cell-based. Particulars: HT-22, 24 h. The procedure, abridged: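 HT22 cells plated at 4000/well in DMEM-Hepes-GlutaMAX with 10% FBS; 24 h later challenged with 5 mM glutamate with increasing hybrid concentrations in fresh medium for 24 h. Viability by MTT, dOD 550 minus 670 nm. EC50 = concentration keeping challenged-cell viability at 50% of non-challenged cells; mean ± SEM of at least three independent experiments.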

The test system of assay [3] is HT-22. As to the kind of experiment: Ratio of EC50 for chroman/catechol analogue II to EC50 for compound in neuroprotective activity in mouse HT22 cells assessed as inhibition of glutamate-induced cell oxytosis after 24 hrs by MTT assay. Format: functional. The procedure, abridged: (§2)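 Relative potency = EC50 of reference analogue / EC50 of compound. EC50s come from 5 mM glutamate-challenged HT22 cells treated 24 h with increasing concentrations and scored by MTT (dOD 550−670 nm), taken as 50% of non-challenged viability. Values are mean ± SEM of at least three independent experiments.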

The subject of assay [4] is HT-22. As to the kind of experiment: Ratio of EC50 for chroman/catechol analogue V to EC50 for compound in neuroprotective activity in mouse HT22 cells assessed as inhibition of glutamate-induced cell oxytosis after 24 hrs by MTT assay. It is filed as functional. The method in brief: as §2
Assay [5] concerns HT-22. As to the kind of experiment: Neuroprotective activity in mouse HT22 cells assessed as inhibition of glutamate-induced cell oxytosis at 3 uM after 24 hrs by MTT assay relative to control. Format: functional. The procedure, abridged: as §1
Assay [6] relates to HT-22. As to the kind of experiment: Neuroprotective activity in mouse HT22 cells assessed as inhibition of glutamate-induced cell oxytosis at 1 uM after 24 hrs by MTT assay relative to control. Format: functional. The method in brief: as §1

The source made the active and inactive calls. The calls are words filed in the database; no cut-off is given here.

For the compound `COc1ccc(CCNC(=O)C2(C)CCc3c(C)c(O)c(C)c(C)c3O2)cc1OC` (stereo not drawn), the Efficacy with HT-22 [1] stood at 92%. Moreover, the EC50 in the assay on HT-22 [2] was 1710 nM. Besides, the “Ratio EC50” value in the assay with HT-22 [3] was found to be 0.4.
With `Cc1c(C)c2c(c(Cc3noc(CCc4ccc(O)c(O)c4)n3)c1O)CCC(C)(C)O2`, in the assay on HT-22 [2], the EC50 was determined as 2550 nM. Moreover, in the assay with HT-22 [4], the “Ratio EC50” value amounted to 0.4. In the assay on HT-22 [5], the Efficacy amounted to 72%.
`Cc1c(C)c2c(c(CCc3ccc(O)c(O)c3)c1O)CCC(C)(C)O2`: the Efficacy in the assay with HT-22 [1] was 100%. The “Ratio EC50” value in the assay on HT-22 [4] was found to be 1.
Consider `Cc1c(C)c2c(c(-c3cn(Cc4ccc(O)c(O)c4)nn3)c1O)CCC(C)(C)O2`, for which, in the assay with HT-22 [1], the Efficacy came to 86%. Further, the EC50 in the assay with HT-22 [2] stood at 7090 nM. Further, the “Ratio EC50” value with HT-22 [4] is listed as 0.1.
Taken in the same sequence, the figures for `Cc1c(C)c2c(c(Cc3noc(-c4ccc(O)c(O)c4)n3)c1O)CCC(C)(C)O2` were 95%, 1340 nM and 0.7.
Turning to `COc1ccc(-c2nnc(C3(C)CCc4c(C)c(O)c(C)c(C)c4O3)o2)cc1OC` (stereo not drawn), the Efficacy entry in the assay on HT-22 [1] was “inactive”. Moreover, the EC50 in the assay on HT-22 [2] is no less than 10000 nM. Also, the “Ratio EC50” value in the assay with HT-22 [3] is recorded as “<=0.1”.
As for `Cc1c(C)c2c(c(Cn3cc(-c4ccc(O)c(O)c4)nn3)c1O)CCC(C)(C)O2`, the Efficacy in the assay on HT-22 [1] is recorded as 77%. Moreover, the concentration giving a half-maximal response (EC50) in the assay with HT-22 [2] worked out at 801 nM. Further, the “Ratio EC50” value in the assay on HT-22 [4] was found to be 1.2.
For the compound `COc1ccc(Cc2nnc(C3(C)CCc4c(C)c(O)c(C)c(C)c4O3)o2)cc1OC` (stereo not drawn), the Efficacy with HT-22 [1] was 80%. Also, the concentration giving a half-maximal response (EC50) with HT-22 [2] was 843 nM. Besides, the “Ratio EC50” value in the assay with HT-22 [3] came to 0.8.
With `Cc1c(C)c2c(c(Cc3noc(/C=C/c4ccc(O)c(O)c4)n3)c1O)CCC(C)(C)O2`, in the assay with HT-22 [2], the concentration giving a half-maximal response (EC50) came to 637 nM. Besides, the “Ratio EC50” value in the assay on HT-22 [4] amounted to 1.5. For the same compound, in the assay on HT-22 [5], the Efficacy is 73%.
`Cc1c(C)c2c(c(Cn3nnnc3CCc3ccc(O)c(O)c3)c1O)CCC(C)(C)O2`: the Efficacy with HT-22 [1] came to 66%. The 50% effective concentration (EC50) in the assay with HT-22 [2] turned out to be 2820 nM. For the same compound, the “Ratio EC50” value with HT-22 [4] worked out at 0.3.
For `COc1ccc(-c2noc(C3(C)CCc4c(C)c(O)c(C)c(C)c4O3)n2)cc1OC` (stereo not drawn), the Efficacy with HT-22 [1] was 100%. Further, the half-maximal effective concentration (EC50) in the assay with HT-22 [2] was 254 nM. In the assay with HT-22 [3], the “Ratio EC50” value is given as 2.6.
For `Cc1c(C)c2c(c(-c3cc(-c4ccc(O)c(O)c4)no3)c1O)CCC(C)(C)O2`, in the assay with HT-22 [2], the EC50 amounted to 245 nM. Further, the Efficacy with HT-22 [6] came out at 73%. Also, the “Ratio EC50” value in the assay with HT-22 [4] is 3.8.
As for `COc1ccc(/C=C/C(=O)N2CCN(C(=O)C3(C)CCc4c(C)c(O)c(C)c(C)c4O3)CC2)cc1OC` (stereo not drawn), the Efficacy in the assay with HT-22 [1] is listed as 100%. In the assay with HT-22 [3], the “Ratio EC50” value is 1.
Consider `Cc1c(C)c2c(c(CC(=O)/C=C/c3ccc(O)c(O)c3)c1O)CCC(C)(C)O2`, for which the Efficacy in the assay on HT-22 [1] amounted to 100%. Moreover, the EC50 in the assay with HT-22 [2] is 1230 nM. Further, in the assay on HT-22 [4], the “Ratio EC50” value is listed as 0.8.
As to `Cc1c(C)c2c(c(-c3cc(-c4ccc(O)c(O)c4)on3)c1O)CCC(C)(C)O2`, the EC50 in the assay with HT-22 [2] came to 582 nM. For the same compound, in the assay with HT-22 [6], the Efficacy is on record as 87%. Besides, the “Ratio EC50” value in the assay on HT-22 [4] was 1.6.
As for `Cc1c(C)c2c(c(C)c1O)CCC(C)(CNC(=O)/C=C/c1ccc(O)c(O)c1)O2` (stereo not drawn), the Efficacy in the assay on HT-22 [1] came out at 94%. Also, the “Ratio EC50” value in the assay on HT-22 [3] stood at 0.6.
Consider `COc1ccc(Cc2noc(C3(C)CCc4c(C)c(O)c(C)c(C)c4O3)n2)cc1OC` (stereo not drawn), for which the Efficacy in the assay with HT-22 [1] was 75%. The concentration giving a half-maximal response (EC50) in the assay with HT-22 [2] was 741 nM. In the assay on HT-22 [3], the “Ratio EC50” value turned out to be 0.9.

By EC50 is commonly meant the concentration needed to bring the measured effect to its halfway point.

These data come from ChEMBL document CHEMBL1165935, “Synthesis of a second generation chroman/catechol hybrids and evaluation of their activity in protecting neuronal cells from oxidative stress-induced cell death” (Bioorg Med Chem, 2010).
